Screening data deposited in PubChem by Sanford-Burnham Center for Chemical Genomics.
Compounds with a hit are over-represented: about 2.9% of the library has one in this group of screens.
SENP7 inh = SENP7 protease inhibition; inhibition, % at 5 µM; hit rate 1.5% among 330,000; Q9BQF6; recombinant SENP7, Z-RLRGG-aminoluciferin luminescence, 40 min;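 active = inhibition above about 50% at the single test dose, limit read from the data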;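 note: plate controls were DMSO with enzyme for no effect and no enzyme buffer wells for full effect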
Apaf-1 inh = human Apaf-1 inhibition | reconstituted apoptosome caspase-3 activity, DEVD-Rh110 fluorescence | inhibition, % at 20 µM | hit rate 0.71% among 330,000 | AID 489030; active = inhibition of at least 40% at 20 µM;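 note: plate controls were DMSO wells for no effect and DEVD-CHO caspase inhibitor wells for full effect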
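Assay system: Apoptosome proteins | Medium: pH 7.5 Hepes buffer with CHAPS, BSA, DTT | Also added: Cytochrome c and DEVD-Rh110 substrate | Times: 30 min plus 50 min, RT | Detection: Rhodamine 110 fluorescence at Ex 480/Em 540 nm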
SENP8 block-1 = inhibitors of human SENP8 protease; purified SENP8, Z-RLRGG-aminoluciferin cleavage, luminescence; Q96LD8; inhibition, % at 10 µM; hit rate 1.2% among 330,000; in the data active = inhibition above about 50%
Target sequence (Q96LD8 whole entry, looked up): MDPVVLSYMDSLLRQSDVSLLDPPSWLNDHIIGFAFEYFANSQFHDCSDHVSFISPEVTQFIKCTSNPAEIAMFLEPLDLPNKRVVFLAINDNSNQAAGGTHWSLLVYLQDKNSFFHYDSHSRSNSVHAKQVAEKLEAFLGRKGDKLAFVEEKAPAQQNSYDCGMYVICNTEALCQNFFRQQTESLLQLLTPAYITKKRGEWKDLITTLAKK
SENP1 inh = SENP1 (human) catalytic domain inhibition | hit rate 0.21% among 360,000 | recombinant SENP1 catalytic domain, CyPet-SUMO1-YPet FRET cleavage | inhibition, % at 10 µM;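 active = inhibition at least 30% at 10 µM, raw YFP signal under a set limit, fluorescence ratio 0.5 to 1.5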;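 note: 0% = enzyme with DMSO and 100% = no enzyme wells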
Target sequence (Q9P0U3 419-644 limits assumed): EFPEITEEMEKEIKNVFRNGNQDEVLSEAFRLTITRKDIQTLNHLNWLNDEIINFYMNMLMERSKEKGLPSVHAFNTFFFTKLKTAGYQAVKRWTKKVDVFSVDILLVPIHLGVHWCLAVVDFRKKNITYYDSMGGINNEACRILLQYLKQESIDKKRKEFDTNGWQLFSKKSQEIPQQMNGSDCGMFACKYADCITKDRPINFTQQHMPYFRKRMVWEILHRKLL
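Compound: 10 µM single point, 0.5% DMSO; Test system: hSENP1 catalytic domain, recombinant; Timing: 50 min reaction at room temperature; Technique: FRET, CFP and YFP emission; Control set: no-enzyme wells low, DMSO-plus-enzyme wells high control.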
SENP8 block-2 = inhibitors of human SENP8 protease | Q96LD8 | recombinant SENP8, Nedd8 substrate fluorescence | inhibition, % at 20 µM | hit rate 0.64% among 360,000 | AID 602440; in the data active = inhibition mostly above about 40%, no sharp cut-off; inactive = mostly below about 27%
SENP6 block = inhibitors of human SENP6 protease; Recombinant SENP6 catalytic domain, aminoluciferin luminescence; inhibition, % at 10 µM; hit rate 1.8% among 330,000;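 active = inhibition above about 50% at the single tested dose, limit read from the data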;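 note: plate controls were DMSO wells with enzyme for no effect and DMSO wells lacking enzyme for full effect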
SENP8 conf = SENP8 (human) inhibition, single concentration confirmation; shares compounds with SENP8 block-2; purified SENP8, Nedd8-AMC/pro-Nedd8 cleavage fluorescence, 30 min; inhibition, % at 25 µM; hit rate 15% among 1,400; AID 624319; in the data active = inhibition mostly above about 39%, no sharp cut-off; inactive = mostly below about 34%
An asterisk follows results filed as active; · = not tested or not shown.

SMILES	SENP7 inh	Apaf-1 inh	SENP8 block-1	SENP1 inh	SENP8 block-2	SENP6 block	SENP8 conf
Cc1cccc(NC(=O)CN2C(=O)S/C(=C\c3ccc(-c4cccc(C(=O)O)c4C)o3)C2=O)c1	5.3	19.0	3.1	·	·	-5.2	·
N=C1/C(=C\c2ccc(-c3cc(Cl)cc(Cl)c3)o2)C(=O)N=C2SC=C(c3ccccc3)N12	2.2	2.7	7.6	18.0	4.9	20.8	·
CCOC(=O)c1c(-c2cccc([N+](=O)[O-])c2)csc1NC(=O)CCCOc1ccccc1OC	·	·	·	0.5	45.3*	·	26.0
CCc1nnc(NS(=O)(=O)c2ccc(Nc3ccc([N+](=O)[O-])c4nonc34)cc2)s1	1.6	23.4	-1.9	27.6	45.2*	22.1	29.9
O=C(O)c1cccc(Br)c1	·	·	·	0.7	41.7*	·	4.1
C(=N\NC1=Nc2cccc3cccc1c23)/c1cccnc1	2.2	12.6	-6.3	-21.2	51.4*	5.1	26.9
CCN(CC)S(=O)(=O)c1ccc(N2CCOCC2)c(NC(=O)C(=O)c2c(-c3ccccc3)cc3ccccn23)c1	6.4	4.7	3.3	8.3	75.0*	7.4	20.6
O=C(NCC(F)(F)F)c1cc2c(c(-c3cccc(-c4ccccc4F)c3)n1)[C@@H](CCO)N(C(=O)CC1CC1)C2	·	·	·	-0.6	14.2	·	·
O=C(/C=C/c1ccccc1Cl)c1cccnc1	-8.7	10.7	-3.4	-1.4	16.6	-8.9	·
CN(c1cc(Cl)c2c(c1)OCO2)c1cc2c(c3c1ccn3C)C1CCC2C1 (stereo unspecified)	·	·	·	-2.0	-26.2	·	·
CC(C(=O)NCCN1CCOCC1)(c1ccccc1)c1ccccc1	-0.1	-24.5	-4.2	-2.0	67.1*	-16.9	5.8
Cc1nonc1OC(C)CNc1ccc([N+](=O)[O-])cc1 (stereo unspecified)	1.7	0.7	4.1	-1.6	46.1*	-2.0	24.0
COc1c(OC)c(O)c2c(=O)c(O)c(-c3ccccc3)oc2c1OC	6.6	-2.4	6.8	3.5	41.7*	-5.3	5.2
COc1ccc(C2CC(=O)C=C3c4ccc(OC)cc4CCC32)cc1 (stereo unspecified)	·	·	·	-1.7	-20.5	·	·
COc1ccc(NC(=O)[C@@H]2[C@@H]3C(=O)N(C4CCCCC4)C(=O)[C@@H]3C3c4ccccc4C=CN32)cc1 (stereo partly specified)	6.2	51.0*	2.0	24.4	63.7*	8.7	37.7*
COC(=O)CCC(=O)OC1(C)C(=O)C=C2C=C(C3CC3)N(CCc3c[nH]c4ccccc34)C=C2C1=O (stereo unspecified)	4.7	28.4	4.9	-47.5	-22.2	18.4	·
Cc1[nH][nH]c(=O)c1C(c1c(C)[nH][nH]c1=O)c1cn(C)c2ccccc12	·	·	·	0.2	77.2*	·	50.5*
COc1cc(CCc2ccccc2)c(C(=O)O)c(O)c1CC=C(C)C	·	·	·	4.1	19.9	·	·
COc1cc(OC)cc(C(=O)Nc2nc3ccccc3[nH]2)c1	-6.7	1.9	3.4	13.5	-46.0	23.7	·
O=C(COc1ccc2c(-c3ccccc3)cc(=O)oc2c1)Nc1cccnc1	12.2	0.9	-9.2	3.0	-35.2	-1.6	·
Cc1cccc(N(C)C(=O)c2cc(S(=O)(=O)N3CCc4ccccc43)cn2C)c1	-3.0	17.6	-4.2	-0.4	45.7*	-3.8	-8.9
CCCCN1CC(N2CCCCC2)CS1(=O)=O (stereo unspecified)	·	·	·	-4.0	9.2	·	·
CC(=Nc1ccccc1O)c1sc2ccccc2c1O	13.9	-2.9	-3.2	-35.2	-34.4	33.5	·
CC(C)c1ccc(C2CC(=O)c3cnc(N4CCc5ccccc5C4)nc3C2)cc1 (stereo unspecified)	11.7	22.9	6.6	-1.4	-11.7	6.6	·
COc1ccc(Cl)cc1-c1nc(-c2ccncc2)no1	1.6	8.1	-8.3	-3.2	-24.9	-12.0	·
SMILES	SENP7 inh	Apaf-1 inh	SENP8 block-1	SENP1 inh	SENP8 block-2	SENP6 block	SENP8 conf
O=C(O)c1ccccc1S(=O)(=O)NCC(O)COC1CCCCC1 (stereo unspecified)	-7.0	-4.6	-12.7	-1.4	43.4*	-18.2	2.1
O=C(O)C=C(Br)Br	4.0	-7.3	-5.6	2.1	45.9*	-4.0	20.5
CC1CCN(c2ccc(C(=O)NCc3ccco3)cc2[N+](=O)[O-])CC1	6.4	7.0	-4.3	5.5	42.0*	-4.8	28.2
COC(=O)C(CC(C)C)NC(=O)c1ccc([N+](=O)[O-])cc1 (stereo unspecified)	2.0	-3.3	1.8	1.9	42.6*	-7.7	19.2
O=C(N/N=C/c1ccc2c(c1)OCO2)c1ccc2c(c1)OCCO2	0.7	-4.7	-14.3	-0.3	-75.4	-20.8	·
CC(C)(C)OC(=O)N1Cc2ccccc2C[C@H]1C(=O)O	6.0	14.3	2.8	-1.9	40.1*	14.6	68.2*
NC(N)=N/N=C/c1cc([N+](=O)[O-])ccc1O	-5.9	-3.4	-4.7	1.5	26.9	-10.2	·
COc1cc(CCC(O)CC(=O)CCc2ccccc2)ccc1O (stereo unspecified)	7.6	-7.4	-13.7	-0.6	45.7*	-16.2	15.2
Cc1ccc(-c2cc(C(=O)NCc3ccco3)no2)cc1	32.2	-14.3	-11.2	0.5	12.2	-8.0	·
COc1ccccc1OCCCCN1CCN(c2ccccc2OC)CC1	-4.8	0.8	-6.8	3.6	48.3*	-25.3	9.1
S=C(NNc1cccc(Cl)c1)NC1CCCCC1	-7.3	-1.9	-4.9	1.7	49.0*	0.1	20.8
COc1ccc(/C=N/Nc2cc(C)nc3ccccc23)cc1	-8.5	37.6	-17.7	-48.2	-299.8	-14.3	·
O=c1cc(-c2ccc([N+](=O)[O-])cc2)c2cc3c(cc2[nH]1)OCCO3	-9.0	8.0	0.1	3.3	41.9*	-0.4	15.5
CCCNC(=O)C1(C)CCN1C(=O)Cc1ccc(C(C)C)cc1 (stereo unspecified)	·	·	·	-0.8	12.8	·	·
CC(=O)Nc1ccc(S(=O)(=O)N2CCSc3ccccc32)cc1	-3.6	12.7	-12.9	-1.3	4.0	-12.9	·
CC(C)c1cc(Cn2c3ccccc3c(=O)n2C(C)Cn2cc(-c3ccc(C(C)(C)C)cc3)nn2)on1 (stereo unspecified)	·	·	·	2.5	-405.5	·	·
Cn1c(NCC2CCCCC2)nc2cc(-c3ccsc3)sc2c1=O	·	·	·	-0.7	-95.3	·	·
